Experimental data taken from ChEMBL document CHEMBL4007465, “1,4-Substituted Triazoles as Nonsteroidal Anti-Androgens for Prostate Cancer Treatment” (J Med Chem, 2017).
Calls of active or inactive are those of the source. The rule behind the calls is not given here.

How the values were obtained:
[1] = molecular target: T1, Androgen receptor (Homo sapiens) (UniProt P10275)
T1 sequence (whole entry): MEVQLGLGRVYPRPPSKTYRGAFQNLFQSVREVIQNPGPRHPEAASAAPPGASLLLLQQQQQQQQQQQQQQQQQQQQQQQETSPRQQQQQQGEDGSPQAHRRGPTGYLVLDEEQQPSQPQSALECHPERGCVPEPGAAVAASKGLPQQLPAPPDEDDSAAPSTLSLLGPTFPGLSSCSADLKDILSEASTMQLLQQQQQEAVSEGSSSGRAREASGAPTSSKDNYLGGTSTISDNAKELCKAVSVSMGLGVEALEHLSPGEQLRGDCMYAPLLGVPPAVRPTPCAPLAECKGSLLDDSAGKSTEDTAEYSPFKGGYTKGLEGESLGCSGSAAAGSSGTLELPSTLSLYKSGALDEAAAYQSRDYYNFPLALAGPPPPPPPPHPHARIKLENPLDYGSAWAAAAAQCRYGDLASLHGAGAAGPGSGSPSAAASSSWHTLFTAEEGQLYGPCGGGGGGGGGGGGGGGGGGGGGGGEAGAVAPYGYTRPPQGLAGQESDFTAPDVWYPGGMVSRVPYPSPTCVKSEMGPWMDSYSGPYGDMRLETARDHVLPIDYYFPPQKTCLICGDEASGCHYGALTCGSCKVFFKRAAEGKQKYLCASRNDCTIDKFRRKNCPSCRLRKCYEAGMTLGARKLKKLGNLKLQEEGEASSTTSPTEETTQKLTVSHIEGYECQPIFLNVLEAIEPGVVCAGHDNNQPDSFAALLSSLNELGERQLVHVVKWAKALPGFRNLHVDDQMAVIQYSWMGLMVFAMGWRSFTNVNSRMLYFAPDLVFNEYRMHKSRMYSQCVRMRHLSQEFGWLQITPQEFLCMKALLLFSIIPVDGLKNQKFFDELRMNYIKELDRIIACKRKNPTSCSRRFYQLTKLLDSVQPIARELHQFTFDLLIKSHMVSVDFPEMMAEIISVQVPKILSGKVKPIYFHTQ

[2] = molecular target: T1, Androgen receptor (Homo sapiens); test: Antagonist activity at androgen receptor in human LNCAP cells assessed as reduction in PSA mRNA expression at 10 uM after 24 hrs by RT-qPCR analysis relative to control; type: cell-based
Outline: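 LNCaP cells treated 24 h after seeding with 10 μM compound for 24 h at 37 °C. RNA extracted, cDNA made from equal RNA amounts, then SYBR Green RT-qPCR for PSA. Normalised to 18S rRNA, relative levels by comparative Ct method versus untreated cells. Run in triplicate.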

[3] = Antagonist activity at androgen receptor V7 mutant in human CW22Rv1 cells assessed as cell growth inhibition after 72 hrs by SRB assay; type: cell-based
[4] = Antitumor activity against human CW22Rv1 cells xenografted in nude CD1 mouse assessed as tumor volume inhibition at 50 mg/kg administered through oral gavage dosed qd for 5 days a week measured on day 7; type: functional
Outline: (§1)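 Male CD-1 nude (nu/nu) mice, 8 weeks old, given 5 × 10^6 CW22Rv1 cells in saline s.c. in the right flank on day 0. Randomized, 5 per group. From day 1, before tumors were palpable, 50 mg/kg by oral gavage at 10 mL/kg in DMSO/Cremophor/PBS (10/5/85), qdx5/wx3w. Vehicle controls. Tumor volume by caliper as a × b²/2. TVI is the maximum value. Body weight loss monitored.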

[5] = system: Mus musculus; test: Toxicity in nude CD1 mouse xenografted with human CW22Rv1 cells assessed as mortality at 50 mg/kg administered through oral gavage dosed qd for 5 days a week for 3 weeks; type: organism-based; settings: in vivo
Outline: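 Eight-week-old male CD-1 nude mice, 5 per group, given CW22Rv1 cells (5 × 10^6 in saline) sc in right flank on day 0. From day 1, oral gavage at 50 mg/kg (10 mL/kg) in DMSO/Cremophor/PBS (10/5/85), daily 5 days/week for 3 weeks. Vehicle controls. Toxicity scored as deaths per group, with body weight loss.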

[6] = system: Mus musculus; test: Toxicity in nude CD1 mouse xenografted with human CW22Rv1 cells assessed as body weight loss at 50 mg/kg administered through oral gavage dosed qd for 5 days a week for 3 weeks; type: organism-based; settings: in vivo
Outline: as §1

[7] = molecular target: T1, Androgen receptor (Homo sapiens); test: Antagonist activity at androgen receptor in human LNCAP cells assessed as cell death after 144 hrs by SRB assay; type: cell-based
Outline: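 LNCaP cells in RPMI with 10% FBS and 1% glutamine, 5000 cells/well, exposed 24 h after seeding for 144 h to 0.02–20 μM. Read by SRB, OD 490 nm. LC50 is the concentration killing 50% of cells, i.e. treated OD below time-zero OD, per the Monks formula. Octuplicate wells, three independent experiments, mean ± SD.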

[8] = system: Homo sapiens [UNDEFINED MUTATION]; test: Antagonist activity at androgen receptor V7 mutant in human CW22Rv1 cells assessed as cell growth inhibition after 144 hrs by SRB assay; type: cell-based
Outline: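 SRB assay on CW22Rv1 cells grown in RPMI 1640 with 10% FBS and 1% glutamine. Cells plated at 1700/well and exposed 24 h after seeding for 144 h to 0.02–20 μM. OD read at 490 nm. GI50 is the concentration giving 50% growth inhibition by the Monks formula relative to time-zero and untreated OD. Octuplicate wells, three independent experiments, mean ± SD.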

[9] = species on record: Homo sapiens; test: Potency index, ratio of (R)-bicalutamide IC50 to compound IC50 for antagonist activity at AR V7 mutant in human CW22Rv1 cells assessed as cell growth inhibition; type: cell-based
Outline: (§2)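 CW22Rv1 growth-inhibition assay: cells exposed 24 h after seeding to 0.5–100 μM for 72 h, then counted with a Coulter counter. IC50 is the concentration causing 50% growth inhibition, taken from dose–response curves. Run in triplicate, three independent experiments, mean ± SD. Ratios divide the reference IC50 by the compound IC50.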

[10] = species on record: Homo sapiens; test: Potency index, ratio of enzalutamide IC50 to compound IC50 for antagonist activity at AR V7 mutant in human CW22Rv1 cells assessed as cell growth inhibition; type: cell-based
Outline: as §2

[11] = system: Homo sapiens [UNDEFINED MUTATION]; test: Antagonist activity at androgen receptor V7 mutant in human CW22Rv1 cells assessed as cell death after 144 hrs by SRB assay; type: cell-based
Outline: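 CW22Rv1 (RPMI 1640, 10% FBS, 1% glutamine) plated at 1700 cells/well; 24 h after seeding, drug exposure 0.02–20 μM for 144 h. Sulforhodamine B read at 490 nm. LC50 = concentration killing 50% of cells, i.e. OD treated below OD at time of drug addition (Monks formula). Octuplicate wells, three independent experiments, mean ± SD.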

SMILES	inhibition [2]	also measured
N#Cc1ccc(-n2cc(CSc3ccc(F)cc3)nn2)cc1C(F)(F)F	> 65%	GI50 [1]: 16.8 µM
N#Cc1ccc(-n2cc(COc3cccc(C(F)(F)F)c3)nn2)cc1C(F)(F)F	inactive	–
N#Cc1ccc(OCc2cn(CC(=O)Nc3ccc(C#N)c(C(F)(F)F)c3)nn2)cc1	70%	GI50 [1]: 6.42 µM
C[C@](O)(CS(=O)(=O)c1ccc(F)cc1)C(=O)Nc1ccc(C#N)c(C(F)(F)F)c1 [(R)-BICALUTAMIDE]	–	IC50 [3]: 31.3 µM
N#Cc1ccc(-n2cc(COc3ccc([N+](=O)[O-])cc3)nn2)cc1C(F)(F)F	> 65%	–
N#Cc1ccc(-n2nnc(COc3ccc([N+](=O)[O-])cc3C(F)(F)F)c2I)cc1C(F)(F)F	inactive	–
N#Cc1ccc(-n2cc(-c3cccc(C(F)(F)F)c3F)nn2)cc1C(F)(F)F	inactive	–
CC(O)c1c(COc2ccc(C#N)cc2)nnn1-c1ccc(C#N)c(C(F)(F)F)c1 (stereo not given)	> 65%	–
N#Cc1ccc(NC(=O)Cn2cc(COc3ccc(F)cc3)nn2)cc1C(F)(F)F	inactive	–
N#Cc1ccc(-n2cc(COc3ccccc3)nn2)cc1C(F)(F)F	> 65%	–
N#Cc1ccccc1OCc1cn(-c2ccc(C#N)c(C(F)(F)F)c2)nn1	> 65%	–
N#Cc1ccc(-n2cc(COc3ccc(F)cc3)nn2)cc1C(F)(F)F	> 65%	GI50 [1]: 19.2 µM
N#Cc1ccc(-n2cc(-c3cccc(Cl)c3F)nn2)cc1C(F)(F)F	inactive	–
CNC(=O)c1ccc(N2C(=S)N(c3ccc(C#N)c(C(F)(F)F)c3)C(=O)C2(C)C)cc1F [ENZALUTAMIDE]	–	%max [4]: 43%; Activity [5]: Non-Toxic; IC50 [3]: 35.8 µM; Activity [6]: 0%
N#Cc1ccc(-n2cc(COc3ccc(C(F)(F)F)cc3)nn2)cc1C(F)(F)F	inactive	–
N#Cc1ccc(-n2cc(COc3ccc(F)c(C(F)(F)F)c3)nn2)cc1C(F)(F)F	inactive	–
N#Cc1ccc(OCc2cn(CC(=O)Nc3ccc(Cl)c(C(F)(F)F)c3)nn2)cc1	inactive	%max [4]: 60%; GI50 [1]: 5.09 µM; GI50 [7]: 15.7 µM; Activity [5]: Non-Toxic; GI50 [8]: 8.25 µM; Ratio IC50 [9]: 3.8; IC50 [3]: 8.14 µM; Ratio IC50 [10]: 4.4; Activity [6]: 0%; LC50 [11]: 23.1 µM
N#Cc1ccc(-n2cc(-c3cccc(F)c3F)nn2)cc1C(F)(F)F	38%	–
N#Cc1ccc(-n2cc(COc3ccccc3[N+](=O)[O-])nn2)cc1C(F)(F)F	> 65%	–
N#Cc1ccc(OCc2cn(-c3ccc(C#N)c(C(F)(F)F)c3)nn2)cc1	> 65%	–
O=[N+]([O-])c1ccc(OCc2cn(-c3cccc(C(F)(F)F)c3)nn2)c(C(F)(F)F)c1	inactive	–
N#Cc1ccc(NC(=O)Cn2cc(CSc3ccc(F)cc3)nn2)cc1C(F)(F)F	inactive	–
N#Cc1ccc(-n2cc(COc3cccc(C(F)(F)F)c3F)nn2)cc1C(F)(F)F	inactive	–
N#Cc1ccc(-n2cc(COc3ccc([N+](=O)[O-])cc3C(F)(F)F)nn2)cc1C(F)(F)F	inactive	–
